Experimental data collected from several papers.
Compare with care: the assays were run in different laboratories.
Target: Misshapen-like kinase 1 (MINK1, Homo sapiens, UniProt Q8N4C8)

`Nc1ncc(-c2nc(N3CCOCC3)nc(N3CCOCC3)n2)c(C(F)F)n1` gave a remaining binding of 66% (binding; competition with immobilised ligand; 10 µM).
`Cc1nn(C)cc1-c1nc2c(N3CCN(Cc4ccc(Cl)cc4)CC3)c(Cl)cnc2[nH]1` has a remaining binding of 84% (binding; competition with immobilised ligand; 1 µM).
The inhibition of `Cn1cc(-c2cc(F)cc(N3CCn4c(cc5c4CCCC5)C3=O)c2CO)cc(Nc2ccc(N3CCN(C4COC4)CC3)cn2)c1=O` is reported as 12% (enzyme activity; inhibitor; 0.1 µM).
`Cn1cncc1[C@@](O)(COc1ccc(C#N)cc1-c1ccc(OC(F)(F)F)cc1)c1ccc(C#N)cc1` gave a remaining binding of 100% (cell-free assay; competition with immobilised ligand; 1 µM).
For `CC(C)(C)c1cc(C=C(C#N)C#N)cc(Br)c1O`, the remaining activity was 111% (enzyme activity; inhibitor; 0.5 µM).
`C#Cc1n[nH]c2c(-c3cn([C@@H](C)c4ccccn4)c(=O)[nH]c3=O)cc(F)cc12` gave an inhibition of 5.6% (enzyme activity; inhibitor; 0.1 µM).
`O=c1[nH]c2ccccc2n1C1CCN(Cc2ccc(-c3[nH]c4cc5ncnc5cc4nc3-c3ccccc3)cc2)CC1` has a remaining signal of 103% (cell-free assay; 0.5 µM).
`N#CC1(c2ccccn2)CCN(Cc2cc(C(=O)O)c(=O)n3ccccc23)CC1` has a remaining binding of 92% (cell-free assay; competition with immobilised ligand; 1 µM).
With `C#Cc1n[nH]c2c(-c3cn([C@@H](C)c4ccccc4)c(=O)[nH]c3=O)cc(F)cc12` the inhibition was 2% (enzyme activity; inhibitor; 0.1 µM).
For `Cn1cc(-c2cccc(N3CCc4c(sc5c4CC(C)(C)C5)C3=O)c2CO)cc(Nc2ccncn2)c1=O`, the inhibition was 11% (enzyme activity; inhibitor; 1 µM).
